One series deals with T1, Cathepsin K (Homo sapiens, UniProt P43235).
T1 sequence (P43235 whole entry): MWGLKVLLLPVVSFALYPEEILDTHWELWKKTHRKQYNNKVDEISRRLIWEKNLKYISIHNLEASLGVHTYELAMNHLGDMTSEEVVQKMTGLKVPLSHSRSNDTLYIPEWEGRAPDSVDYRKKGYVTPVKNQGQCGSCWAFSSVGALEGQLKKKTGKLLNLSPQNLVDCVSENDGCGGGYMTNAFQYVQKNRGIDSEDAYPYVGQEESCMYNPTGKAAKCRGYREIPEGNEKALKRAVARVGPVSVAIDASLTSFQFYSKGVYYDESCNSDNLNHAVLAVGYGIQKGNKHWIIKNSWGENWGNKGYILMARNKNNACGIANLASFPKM
Description: Inhibition of recombinant His-tagged human cathepsin K expressed in Escherichia coli.

A further series concerns the target Procathepsin L (Homo sapiens, UniProt P07711). The series can be described thus: Inhibition of human liver cathepsin L.
Another series deals with Cathepsin S (Homo sapiens, UniProt P25774). The series can be described thus: Inhibition of recombinant human cathepsin S expressed in Escherichia coli.
Sequence of Cathepsin S (P25774 whole entry): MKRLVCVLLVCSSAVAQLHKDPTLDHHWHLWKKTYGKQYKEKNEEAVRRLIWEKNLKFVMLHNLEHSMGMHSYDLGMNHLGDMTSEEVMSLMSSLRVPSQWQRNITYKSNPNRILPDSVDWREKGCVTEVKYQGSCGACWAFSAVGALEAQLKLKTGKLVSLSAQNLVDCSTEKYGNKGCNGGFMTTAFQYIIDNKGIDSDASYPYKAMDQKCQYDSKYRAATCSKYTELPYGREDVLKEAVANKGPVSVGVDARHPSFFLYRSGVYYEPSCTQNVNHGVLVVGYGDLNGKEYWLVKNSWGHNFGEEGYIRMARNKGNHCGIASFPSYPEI
Another series has as its system MG-63. Description: Cytotoxicity against human MG63 cells assessed as reduction in cell viability at 0.001 to 5 uM after 3 days by MTT assay. The format is cell-based. As to conditions: mg-63, 72 h. An outline of the steps: (§1)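 Cells plated at 60000/well (primary chondrocytes from epiphyseal cartilage of 5-6 day-old SWISS mice) or 100 000/well (MG-63, MOVAS cell lines). Grown in DMEM with 10% FBS plus penicillin/streptomycin, with or without inhibitor, for 3 days up to confluence. MTT 0.125 mg/mL final for 4 h, then DMSO solubilization and A570 read. Normalized to 0.1% DMSO control as 100%. Three sample pools, each in triplicate (n = 9).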

Series [1] can be described thus: Cytotoxicity against mouse MOVAS1 cells assessed as reduction in cell viability at 0.001 to 5 uM after 3 days by MTT assay. It counts as cell-based. To be noted: 72 h. An outline of the steps:
as §1

A short description of series [2]: Cytotoxicity against mouse Primary chondrocytes assessed as reduction in cell viability at 0.001 to 5 uM after 3 days by MTT assay. To be noted: 72 h. An outline of the steps: as §1
Series [3] deals with T2, Cathepsin K (Mus musculus) (UniProt P55097).
T2 sequence (whole entry): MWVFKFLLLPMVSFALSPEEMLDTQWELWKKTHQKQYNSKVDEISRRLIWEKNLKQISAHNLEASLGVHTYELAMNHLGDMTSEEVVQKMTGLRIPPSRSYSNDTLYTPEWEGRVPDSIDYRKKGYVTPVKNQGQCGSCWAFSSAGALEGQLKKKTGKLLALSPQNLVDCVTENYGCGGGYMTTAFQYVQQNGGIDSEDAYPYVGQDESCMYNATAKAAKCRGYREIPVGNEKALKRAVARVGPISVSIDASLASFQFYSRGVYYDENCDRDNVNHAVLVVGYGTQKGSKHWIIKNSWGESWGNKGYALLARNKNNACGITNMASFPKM
The series can be described thus: Inhibition of cathepsin K in mouse Primary chondrocytes derived after 2 passages at 0.1 to 1 uM using Z-GPR-4MbetaNA as substrate by fluorescence assay relative to control. The format is cell-based. The method in brief:
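Lysates of passaged primary chondrocytes in zymography extraction buffer. Incubated with Z-GPR-4MβNA (1 mg/mL), and released 4MβNA captured with 10 μM 5-nitrosalicylaldehyde. Fluorescence read at ex 488/em 525 nm, at least three reads per condition. Activity taken as (control − sample fluorescence) normalized to Bradford protein. Three independent experiments in triplicate.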

Series [4] is filed under the species Mus musculus. Description: Inhibition of aggrecanase in mouse Primary chondrocytes derived after 1 passages assessed as effect on measuring sGAG content at 1 uM by Alcian blue staining-based assay. It counts as cell-based. The method in brief:
(§2)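 Passaged primary chondrocytes cultured ± inhibitor. Washed in PBS, fixed in 4% formaldehyde for 30 min at RT, then stained 30 min with 1% Alcian blue in 0.1 N HCl. Dye extracted with 33% isopropanol in 4.0 mol/L GnCl and A595 measured. Three independent experiments in triplicate.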

In series [5] the target is T2, Cathepsin K (Mus musculus). Description: Inhibition of cathepsin K in mouse Primary chondrocytes derived after 2 passages at 1 uM after 24 hrs by Coomassie blue staining-based zymography assay. The format is cell-based. The method in brief:
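Chondrocyte lysates in pH 7.5 extraction buffer. Equal protein resolved on 12% SDS gels containing 2 mg/mL gelatin. Renatured in Tris/glycerol, then developed in pH 6.0 100 mM sodium phosphate with 1 mM EDTA and 2 mM DTT. After 30 min, buffer exchanged for fresh buffer with 0.1% DMSO ± inhibitor for 24 h at 37 °C. Coomassie stain and destain; lysis zones indicate activity.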

The species entered for series [6] is Mus musculus. The series can be described thus: Inhibition of aggrecanase in mouse Primary chondrocytes derived after 2 passages assessed as effect on measuring sGAG content at 1 uM by Alcian blue staining-based assay. It counts as cell-based. An outline of the steps:
as §2

Series [7] is filed under the species Mus musculus. Description: Inhibition of aggrecanase in mouse Primary chondrocytes derived after 0 passages assessed as effect on measuring sGAG content at 1 uM by Alcian blue staining-based assay. It counts as cell-based.
Series [8] addresses 72 kDa type IV collagenase (Mus musculus) (UniProt P33434). The series can be described thus: Inhibition of MMP2 in mouse Primary chondrocytes derived after 2 passages at 1 uM after 24 hrs by Coomassie blue staining-based zymography assay. The format is cell-based. The method in brief:
(§3)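 Gelatin zymography of extracellular medium from primary mouse chondrocytes. Medium collected in pH 7.5 Tris/EGTA/Triton extraction buffer, and equal protein run on 8% SDS gels with 1.2 mg/mL gelatin. Renatured in Tris/20% glycerol (2 × 45 min), then pH 7.4 Tris/NaCl/5 mM CaCl2 buffer. After 30 min, fresh buffer with 0.1% DMSO ± inhibitor for 24 h at 37 °C. Coomassie stained; clear bands scored. Triplicate.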

The target of series [9] is Matrix metalloproteinase-9 (Mus musculus) (UniProt P41245). The series can be described thus: Inhibition of MMP9 in mouse Primary chondrocytes derived after 2 passages at 1 uM after 24 hrs by Coomassie blue staining-based zymography assay. The format is cell-based. The method in brief: as §3
Sequence of Matrix metalloproteinase-9 (Mus musculus) (P41245 whole entry): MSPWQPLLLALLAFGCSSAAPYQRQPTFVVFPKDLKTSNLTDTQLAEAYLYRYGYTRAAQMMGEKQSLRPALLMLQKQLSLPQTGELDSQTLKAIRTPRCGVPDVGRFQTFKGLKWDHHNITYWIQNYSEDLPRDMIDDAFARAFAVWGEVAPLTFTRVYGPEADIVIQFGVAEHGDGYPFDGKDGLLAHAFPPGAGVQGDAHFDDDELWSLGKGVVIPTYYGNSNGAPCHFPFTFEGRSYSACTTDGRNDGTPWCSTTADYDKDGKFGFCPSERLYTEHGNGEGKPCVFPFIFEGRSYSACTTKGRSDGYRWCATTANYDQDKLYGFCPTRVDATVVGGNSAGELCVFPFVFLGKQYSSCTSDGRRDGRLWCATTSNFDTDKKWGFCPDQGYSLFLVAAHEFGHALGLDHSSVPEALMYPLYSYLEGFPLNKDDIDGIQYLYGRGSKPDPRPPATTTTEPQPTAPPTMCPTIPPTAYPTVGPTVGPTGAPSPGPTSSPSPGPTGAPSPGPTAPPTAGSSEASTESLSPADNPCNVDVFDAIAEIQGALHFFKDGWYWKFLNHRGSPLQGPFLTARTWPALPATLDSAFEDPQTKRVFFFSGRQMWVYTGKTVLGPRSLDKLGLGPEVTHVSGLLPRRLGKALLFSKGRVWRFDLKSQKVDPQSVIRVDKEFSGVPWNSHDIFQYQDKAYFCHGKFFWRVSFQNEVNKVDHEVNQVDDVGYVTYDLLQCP

The source made the active and inactive calls. No cut-off for these calls is given here.

Sequence of Procathepsin L (P07711 whole entry): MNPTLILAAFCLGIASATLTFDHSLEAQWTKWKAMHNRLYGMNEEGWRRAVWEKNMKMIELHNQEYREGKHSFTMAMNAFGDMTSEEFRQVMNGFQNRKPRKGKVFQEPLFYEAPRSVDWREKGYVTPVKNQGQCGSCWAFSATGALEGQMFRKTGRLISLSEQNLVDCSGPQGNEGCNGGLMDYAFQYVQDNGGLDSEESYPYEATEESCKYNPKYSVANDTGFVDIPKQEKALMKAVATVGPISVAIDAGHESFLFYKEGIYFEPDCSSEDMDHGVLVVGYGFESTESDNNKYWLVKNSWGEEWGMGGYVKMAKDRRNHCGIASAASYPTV
Sequence of 72 kDa type IV collagenase (Mus musculus) (P33434 whole entry): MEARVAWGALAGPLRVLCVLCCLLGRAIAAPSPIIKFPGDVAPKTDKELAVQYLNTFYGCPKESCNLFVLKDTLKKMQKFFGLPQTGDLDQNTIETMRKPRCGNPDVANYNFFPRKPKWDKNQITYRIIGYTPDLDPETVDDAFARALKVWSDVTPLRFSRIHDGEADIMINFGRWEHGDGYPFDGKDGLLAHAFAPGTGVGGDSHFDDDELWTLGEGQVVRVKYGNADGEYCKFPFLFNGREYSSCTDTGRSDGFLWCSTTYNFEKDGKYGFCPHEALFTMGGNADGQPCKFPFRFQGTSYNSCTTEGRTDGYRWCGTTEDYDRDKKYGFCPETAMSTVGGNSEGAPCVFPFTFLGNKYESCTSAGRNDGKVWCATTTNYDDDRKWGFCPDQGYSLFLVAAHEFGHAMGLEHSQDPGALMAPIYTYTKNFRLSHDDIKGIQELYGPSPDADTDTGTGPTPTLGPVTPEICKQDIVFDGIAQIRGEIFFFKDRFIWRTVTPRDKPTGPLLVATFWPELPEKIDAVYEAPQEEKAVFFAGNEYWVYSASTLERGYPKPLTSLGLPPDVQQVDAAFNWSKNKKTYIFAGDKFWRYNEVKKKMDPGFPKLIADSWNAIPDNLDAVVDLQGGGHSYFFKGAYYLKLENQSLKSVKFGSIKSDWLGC

As for `CC(C)CC(C(=O)N(C)N(C)C#N)c1cccc(-c2ccc(S(C)(=O)=O)cc2)c1` (racemic), the values for the IC50 on Cathepsin K, against Procathepsin L and at Cathepsin S were 0.015 µM, 2.71 µM and 1.02 µM, respectively. For the same molecule, the Ki at Cathepsin K came to 0.00721 µM; at Procathepsin L, 0.406 µM; on Cathepsin S it was 0.735 µM. The Activity result (in the series on MG-63; in series [1]; in series [2]) was “Non-Toxic” each time. In [3], the inhibition is 30 to 40%. Also, the inhibition result (in the series listed under Mus musculus [4]; in the series listed under Mus musculus [6]; in the series listed under Mus musculus [7]; in [8]; in [9]) was “inactive” each time. The inhibition entry in series [5] is “Active”.
`CC(C)(F)C[C@H](N[C@@H](c1ccc(-c2ccc(S(C)(=O)=O)cc2)cc1)C(F)(F)F)C(=O)NC1(C#N)CC1` gave an inhibition in series [3] of 19 to 30%. For the same molecule, the inhibition entry in series [5] was “Active”. The inhibition entry in series [8] and in [9] was “inactive” in each case.

(Values after ChEMBL document CHEMBL4368938, “Design, synthesis and biological evaluation of inhibitors of cathepsin K on dedifferentiated chondrocytes” (Bioorg Med Chem, 2019).)
